Laboratory results taken from ChEMBL document CHEMBL4387720, “Lead generation of 1,2-dithiolanes as exon 19 and exon 21 mutant EGFR tyrosine kinase inhibitors” (Bioorg Med Chem Lett, 2019).
Values belong to the compound of their own block, whether it stands above or below them.

What was measured:
[1] = target: Receptor tyrosine-protein kinase erbB-2 (Homo sapiens, UniProt P04626); experiment: Inhibition of probe binding to HER2 (unknown origin) using rabbit reticulate lysate system after 1 hr by luminescence assay
Receptor tyrosine-protein kinase erbB-2, sequence (P04626 whole entry): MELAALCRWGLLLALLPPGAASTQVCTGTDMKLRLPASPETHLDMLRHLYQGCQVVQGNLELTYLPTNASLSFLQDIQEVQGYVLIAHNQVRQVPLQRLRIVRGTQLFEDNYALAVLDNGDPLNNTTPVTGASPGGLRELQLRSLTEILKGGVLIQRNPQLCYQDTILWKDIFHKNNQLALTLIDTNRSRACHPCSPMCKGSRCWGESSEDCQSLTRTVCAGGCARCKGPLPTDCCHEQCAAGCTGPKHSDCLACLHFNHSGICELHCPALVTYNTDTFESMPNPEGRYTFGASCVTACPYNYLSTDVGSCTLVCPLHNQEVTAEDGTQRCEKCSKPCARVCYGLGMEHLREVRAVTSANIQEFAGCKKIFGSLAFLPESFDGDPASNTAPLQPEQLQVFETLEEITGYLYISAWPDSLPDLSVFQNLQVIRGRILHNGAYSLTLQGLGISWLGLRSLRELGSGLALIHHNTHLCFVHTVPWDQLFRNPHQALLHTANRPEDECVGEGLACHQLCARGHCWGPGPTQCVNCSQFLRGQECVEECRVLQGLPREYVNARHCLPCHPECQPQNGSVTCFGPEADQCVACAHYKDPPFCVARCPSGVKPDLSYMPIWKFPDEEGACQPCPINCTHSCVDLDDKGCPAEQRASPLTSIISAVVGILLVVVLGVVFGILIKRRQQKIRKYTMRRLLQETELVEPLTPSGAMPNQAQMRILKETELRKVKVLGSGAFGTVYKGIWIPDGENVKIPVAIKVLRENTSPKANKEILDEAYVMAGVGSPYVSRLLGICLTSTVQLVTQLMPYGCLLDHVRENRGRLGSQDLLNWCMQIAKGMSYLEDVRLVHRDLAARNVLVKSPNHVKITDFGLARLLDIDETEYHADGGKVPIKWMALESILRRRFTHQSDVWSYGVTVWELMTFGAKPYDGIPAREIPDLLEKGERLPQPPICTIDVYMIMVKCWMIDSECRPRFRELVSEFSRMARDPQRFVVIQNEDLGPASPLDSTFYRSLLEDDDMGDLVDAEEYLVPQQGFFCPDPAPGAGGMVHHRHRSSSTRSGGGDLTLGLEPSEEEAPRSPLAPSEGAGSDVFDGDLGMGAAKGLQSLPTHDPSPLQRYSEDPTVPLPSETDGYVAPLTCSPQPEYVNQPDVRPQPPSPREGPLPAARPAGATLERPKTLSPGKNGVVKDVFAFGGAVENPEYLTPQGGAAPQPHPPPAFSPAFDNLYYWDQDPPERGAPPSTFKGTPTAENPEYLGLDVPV
In short: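 Homogeneous competition binding in rabbit reticulocyte lysate with kinase expressed in the lysate. IC50 taken from a ten-point dose-response curve; value is the average of triplicate experiments.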

Homo sapiens = species: Homo sapiens; experiment: Selectivity ratio, ratio of IC50 for probe binding to HER2 (unknown origin) to IC50 for probe binding to EGFR L858R mutant (unknown origin)
In short: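 Ratio of two IC50 values measured in the rabbit reticulocyte lysate competition binding assay: HER2 and EGFR L858R. Each IC50 comes from displacement of an active-site-dependent probe, read by luminescence, with a ten-point dose-response. Each IC50 is the average of triplicate experiments.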

[2] = target: T1, Epidermal growth factor receptor (Homo sapiens, UniProt P00533, L858R)
T1 sequence (P00533 25-1210 L858R limits assumed): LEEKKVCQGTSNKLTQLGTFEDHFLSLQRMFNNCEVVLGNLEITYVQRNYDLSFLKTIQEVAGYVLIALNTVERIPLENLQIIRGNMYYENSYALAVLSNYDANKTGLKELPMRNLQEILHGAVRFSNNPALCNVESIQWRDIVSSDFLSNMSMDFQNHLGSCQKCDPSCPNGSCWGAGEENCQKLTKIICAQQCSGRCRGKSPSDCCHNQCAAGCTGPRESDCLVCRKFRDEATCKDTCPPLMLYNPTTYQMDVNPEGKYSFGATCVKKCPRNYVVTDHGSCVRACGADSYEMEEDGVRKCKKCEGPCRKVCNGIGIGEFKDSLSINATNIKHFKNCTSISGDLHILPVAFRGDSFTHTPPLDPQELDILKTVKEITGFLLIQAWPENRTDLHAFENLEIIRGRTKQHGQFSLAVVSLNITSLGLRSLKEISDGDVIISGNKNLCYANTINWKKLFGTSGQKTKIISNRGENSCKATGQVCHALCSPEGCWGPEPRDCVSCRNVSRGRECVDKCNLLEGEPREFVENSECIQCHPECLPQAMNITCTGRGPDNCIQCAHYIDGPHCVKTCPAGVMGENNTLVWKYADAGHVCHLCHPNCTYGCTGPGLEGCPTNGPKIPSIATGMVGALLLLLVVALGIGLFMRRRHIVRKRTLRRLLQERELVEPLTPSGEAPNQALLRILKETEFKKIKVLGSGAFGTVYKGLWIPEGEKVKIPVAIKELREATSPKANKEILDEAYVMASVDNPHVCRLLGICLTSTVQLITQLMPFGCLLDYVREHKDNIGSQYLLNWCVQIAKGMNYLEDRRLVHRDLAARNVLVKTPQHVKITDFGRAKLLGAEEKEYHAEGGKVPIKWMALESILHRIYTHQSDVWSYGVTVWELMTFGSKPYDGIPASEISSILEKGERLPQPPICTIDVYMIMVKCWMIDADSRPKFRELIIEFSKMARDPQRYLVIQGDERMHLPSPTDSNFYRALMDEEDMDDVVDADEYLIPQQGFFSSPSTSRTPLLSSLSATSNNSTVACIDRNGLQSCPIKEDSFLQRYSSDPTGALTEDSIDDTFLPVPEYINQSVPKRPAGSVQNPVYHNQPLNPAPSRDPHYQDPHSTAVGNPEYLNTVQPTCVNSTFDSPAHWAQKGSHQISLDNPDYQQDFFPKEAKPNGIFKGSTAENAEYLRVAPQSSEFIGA

[3] = target: Epidermal growth factor receptor (Homo sapiens, UniProt P00533); experiment: Inhibition of probe binding to wild type EGFR (unknown origin) using rabbit reticulate lysate system after 1 hr by luminescence assay
Epidermal growth factor receptor (Homo sapiens, UniProt P00533), sequence (P00533 whole entry): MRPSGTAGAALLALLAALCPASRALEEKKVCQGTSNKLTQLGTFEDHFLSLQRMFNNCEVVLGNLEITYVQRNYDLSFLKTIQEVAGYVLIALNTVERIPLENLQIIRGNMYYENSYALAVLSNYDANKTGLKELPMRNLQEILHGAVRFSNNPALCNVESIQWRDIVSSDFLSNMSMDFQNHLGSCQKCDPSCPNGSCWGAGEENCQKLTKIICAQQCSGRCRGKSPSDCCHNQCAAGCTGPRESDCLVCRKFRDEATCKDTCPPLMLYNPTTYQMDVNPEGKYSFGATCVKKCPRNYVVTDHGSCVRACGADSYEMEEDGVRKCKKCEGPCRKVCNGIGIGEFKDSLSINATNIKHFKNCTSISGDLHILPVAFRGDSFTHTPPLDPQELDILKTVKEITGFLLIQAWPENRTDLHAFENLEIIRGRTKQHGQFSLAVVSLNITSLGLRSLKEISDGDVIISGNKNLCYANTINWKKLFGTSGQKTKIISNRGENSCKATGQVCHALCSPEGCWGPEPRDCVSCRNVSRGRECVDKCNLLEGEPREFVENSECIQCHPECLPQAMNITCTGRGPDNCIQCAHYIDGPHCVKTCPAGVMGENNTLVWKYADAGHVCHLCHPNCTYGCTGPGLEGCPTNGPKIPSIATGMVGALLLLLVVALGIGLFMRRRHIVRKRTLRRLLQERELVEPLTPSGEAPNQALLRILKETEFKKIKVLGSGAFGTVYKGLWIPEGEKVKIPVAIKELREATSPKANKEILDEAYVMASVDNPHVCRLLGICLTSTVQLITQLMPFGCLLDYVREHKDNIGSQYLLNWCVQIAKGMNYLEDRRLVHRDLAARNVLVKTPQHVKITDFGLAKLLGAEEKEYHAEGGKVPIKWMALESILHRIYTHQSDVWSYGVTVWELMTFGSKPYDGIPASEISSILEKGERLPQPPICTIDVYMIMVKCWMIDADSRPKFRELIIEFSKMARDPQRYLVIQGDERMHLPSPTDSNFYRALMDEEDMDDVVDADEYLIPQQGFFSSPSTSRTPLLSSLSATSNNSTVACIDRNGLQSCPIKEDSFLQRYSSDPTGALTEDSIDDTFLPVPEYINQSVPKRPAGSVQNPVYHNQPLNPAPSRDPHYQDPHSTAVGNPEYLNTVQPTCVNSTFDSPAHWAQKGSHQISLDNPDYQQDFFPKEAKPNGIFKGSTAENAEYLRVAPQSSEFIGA

[4] = target: Epidermal growth factor receptor (Homo sapiens, UniProt P00533, E746-A750DEL); experiment: Binding affinity to human partial length EGFR E746-A750 deletion mutant expressed in bacterial expression system by KinomeScan assay
Epidermal growth factor receptor (Homo sapiens, UniProt P00533, E746-A750DEL), sequence (P00533 whole entry E746-A750del, looked up): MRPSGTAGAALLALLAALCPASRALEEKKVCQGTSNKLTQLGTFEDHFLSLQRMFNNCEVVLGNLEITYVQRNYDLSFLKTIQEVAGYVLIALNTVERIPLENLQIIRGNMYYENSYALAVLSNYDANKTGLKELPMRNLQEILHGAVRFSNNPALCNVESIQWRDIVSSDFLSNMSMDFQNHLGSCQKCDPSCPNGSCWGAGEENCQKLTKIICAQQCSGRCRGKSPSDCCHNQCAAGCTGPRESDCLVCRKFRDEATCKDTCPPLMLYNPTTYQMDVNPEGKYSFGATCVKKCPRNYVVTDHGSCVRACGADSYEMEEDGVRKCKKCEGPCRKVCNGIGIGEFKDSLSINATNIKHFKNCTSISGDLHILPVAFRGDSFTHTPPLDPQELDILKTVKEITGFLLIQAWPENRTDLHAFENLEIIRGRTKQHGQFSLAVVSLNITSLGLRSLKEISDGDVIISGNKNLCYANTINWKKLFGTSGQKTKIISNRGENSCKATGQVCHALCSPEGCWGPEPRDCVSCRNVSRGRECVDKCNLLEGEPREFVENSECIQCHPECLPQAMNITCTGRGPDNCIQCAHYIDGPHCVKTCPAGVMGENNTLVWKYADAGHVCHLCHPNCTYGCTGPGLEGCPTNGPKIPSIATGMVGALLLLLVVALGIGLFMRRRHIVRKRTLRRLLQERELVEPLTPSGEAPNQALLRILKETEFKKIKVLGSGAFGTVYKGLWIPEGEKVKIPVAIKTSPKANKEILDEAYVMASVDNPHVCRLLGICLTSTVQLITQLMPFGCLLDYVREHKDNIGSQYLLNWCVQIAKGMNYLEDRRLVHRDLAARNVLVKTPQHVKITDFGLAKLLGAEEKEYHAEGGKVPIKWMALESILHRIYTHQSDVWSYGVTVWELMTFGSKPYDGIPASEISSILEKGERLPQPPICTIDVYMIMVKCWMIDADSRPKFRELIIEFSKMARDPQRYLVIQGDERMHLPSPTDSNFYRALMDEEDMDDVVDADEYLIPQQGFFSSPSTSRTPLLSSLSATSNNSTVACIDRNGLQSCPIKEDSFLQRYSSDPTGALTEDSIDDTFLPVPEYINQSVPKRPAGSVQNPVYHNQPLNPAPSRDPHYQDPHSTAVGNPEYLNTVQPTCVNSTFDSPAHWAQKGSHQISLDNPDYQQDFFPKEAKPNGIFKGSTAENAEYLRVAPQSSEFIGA
In short: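 Competition binding against an immobilized active-site-directed ligand. Bound kinase is quantified by qPCR of its DNA tag. Kd values come from duplicate 11-point dose-response curves.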

[5] = Half life in rat S9 fraction; type: ADME, subcellular
[6] = target: T1, Epidermal growth factor receptor; experiment: Binding affinity to human partial length EGFR L858R mutant (R669 to V1011 residues) expressed in bacterial expression system by kinomescan assay
In short: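 Competition binding against an immobilized active-site-directed ligand; bound kinase quantified by qPCR of its DNA tag. Kd taken from duplicate 11-point dose-response curves.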

[7] = target: T1, Epidermal growth factor receptor; experiment: Binding affinity to human partial length EGFR L858R mutant (R669 to V1011 residues) expressed in bacterial expression system under partial equilibration condition by scanKINETIC assay
In short: (§1)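 Binding kinetics are read from Kd values measured under four dose-response arms. Arm A is full equilibration. Arm B is equilibrate, then 3-fold dilution, then equilibrate. Arm C is partial equilibration. Arm D is predilution followed by full equilibration. Comparing the arms assesses reversibility of binding.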

[8] = target: T1, Epidermal growth factor receptor; experiment: Binding affinity to human partial length EGFR L858R mutant (R669 to V1011 residues) expressed in bacterial expression system under predilution/full equilibration condition by scanKINETIC assay; in short: as §1
[9] = target: T1, Epidermal growth factor receptor; experiment: Binding affinity to human partial length EGFR L858R mutant (R669 to V1011 residues) expressed in bacterial expression system under equilibrate/3-fold dilution/eqiulibrate condition by scanKINETIC assay; in short: as §1
[10] = target: T1, Epidermal growth factor receptor; experiment: Binding affinity to human partial length EGFR L858R mutant (R669 to V1011 residues) expressed in bacterial expression system under full equilibrating condition by scanKINETIC assay; in short: as §1
CCRF-CEM [11] = experiment: cells; type: functional; details: Homo sapiens, 48 h
A549 = experiment: cells; type: functional; details: Homo sapiens, A549, 48 h
NCI-H322M [12] = experiment: Therapeutic index, ratio of LC50 for human NCI-H322M cells to GI50 for human NCI-H322M cells; type: functional
In short: (§2)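 NCI-60 panel screen using five-dose response curves, each value an average of 2 experiments. […] The therapeutic index is calculated as LC50/GI50 for the same cell line.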

MOLT-4 [13] = experiment: cells; type: functional; details: Homo sapiens, MOLT-4, 48 h
NCI-H322M [14] = experiment: cells; type: functional; details: Homo sapiens, 48 h
CCRF-CEM [15] = experiment: Therapeutic index, ratio of LC50 for human CCRF-CEM cells to GI50 for human CCRF-CEM cells; type: functional; in short: as §2
MOLT-4 [16] = experiment: Therapeutic index, ratio of LC50 for human MOLT4 cells to GI50 for human MOLT4 cells; type: functional; in short: as §2
NCI-H460 = experiment: cells; type: functional; details: Homo sapiens, NCI-H460, 48 h
CCRF-CEM [17] = experiment: Cytotoxicity against human CCRF-CEM cells assessed as reduction in measured protein incubated for 48 hrs by SRB assay; type: functional; details: read-out: LC50 (the source's name)
In short: (§3)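 Tested in the NCI-60 panel with a five-dose response curve, each value the mean of 2 experiments.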

MOLT-4 [18] = experiment: Cytotoxicity against human MOLT4 cells assessed as reduction in measured protein incubated for 48 hrs by SRB assay; type: functional; details: MOLT-4, 48 h, read-out: LC50 (the source's name); in short: as §3
NCI-H322M [19] = experiment: Cytotoxicity against human NCI-H322M cells assessed as reduction in measured protein incubated for 48 hrs by SRB assay; type: functional; details: read-out: LC50 (the source's name); in short: as §3
[20] = Half life in human S9 fraction; type: ADME, subcellular

IC50 [1]: 730 nM
Ratio IC50 (Homo sapiens): > 25
IC50 [2]: 36 nM
IC50 [3]: 164 nM
Structure (SMILES): N#Cc1cnc2ccc(NC(=O)CC3CCSS3)cc2c1Nc1ccc(OCc2cccc(F)c2)c(Cl)c1 (stereo not given)

half-life [5]: 27.5 min
Structure (SMILES): CC(C)NCC(O)COc1cccc2ccccc12 (stereo not given) [PROPRANOLOL]

IC50 [2]: 199 nM
Structure (SMILES): N#Cc1cnc2ccc(NC(=O)C3CSSC3)cc2c1Nc1ccc(OCc2cccc(F)c2)c(Cl)c1

IC50 [1]: 590 nM
Ratio IC50 (Homo sapiens): 1.4
IC50 [2]: 413 nM
IC50 [3]: 658 nM
Structure (SMILES): COc1cc2ncnc(Nc3ccc(Oc4ccc(C)nc4)c(C)c3)c2cc1NC(=O)C1CSSC1

IC50 [2]: 420 nM
Structure (SMILES): CCOc1cc2ncc(C#N)c(Nc3ccc(F)c(Cl)c3)c2cc1NC(=O)CCCCC1CCSS1 (stereo not given)

IC50 [2]: 219 nM
Structure (SMILES): CCOc1cc2ncc(C#N)c(Nc3ccc(F)c(Cl)c3)c2cc1NC(=O)C1CSSC1

IC50 [2]: 5.8 nM
IC50 [3]: 25 nM
Structure (SMILES): COc1cc2ncnc(Nc3ccc(OCc4cccc(F)c4)c(Cl)c3)c2cc1NC(=O)CC1CCSS1 (stereo not given)

IC50 [2]: 300 nM
Structure (SMILES): CCOc1cc2ncc(C#N)c(Nc3ccc(F)c(Cl)c3)c2cc1NC(=O)CC1CCSS1 (stereo not given)

Further lines, the compound ahead of its results:

Structure (SMILES): COc1cc2ncnc(Nc3ccc(OCc4cccc(F)c4)c(Cl)c3)c2cc1NC(=O)C1CSSC1
IC50 [2]: 6.5 nM
IC50 [3]: 76 nM

Structure (SMILES): Cc1ccc(Oc2ccc(Nc3c(C#N)cnc4ccc(NC(=O)CC5CCSS5)cc34)cc2C)cn1 (stereo not given)
IC50 [1]: > 10000 nM
IC50 [2]: > 10000 nM
IC50 [3]: 8630 nM

Structure (SMILES): CCOc1cc2ncc(C#N)c(Nc3ccc(OCc4cccc(F)c4)c(Cl)c3)c2cc1NC(=O)C1CSSC1
IC50 [1]: 730 nM
Ratio IC50 (Homo sapiens): > 25
IC50 [2]: 18 nM
Kd [4]: 110 nM
IC50 [3]: 210 nM

Structure (SMILES): CCOc1cc2ncc(C#N)c(Nc3ccc(OCc4cccc(F)c4)c(Cl)c3)c2cc1NC(=O)CCCCC1CCSS1 (stereo not given)
IC50 [2]: 33 nM
Kd [6]: 32 nM
IC50 [3]: 730 nM

Structure (SMILES): CC(=O)SCC(CSC(C)=O)C(=O)Nc1cc2c(Nc3ccc(OCc4cccc(F)c4)c(Cl)c3)c(C#N)cnc2cc1OC[C@H](O)CO
Kd [7]: 5.9 nM
Kd [8]: 60 nM
Kd [9]: 58 nM
Kd [10]: 2.1 nM

Structure (SMILES): N#Cc1cnc2cc(OC[C@@H](O)CO)c(NC(=O)C3CSSC3)cc2c1Nc1ccc(OCc2cccc(F)c2)c(Cl)c1
Kd [7]: 1.9 nM
IC50 [1]: 167 nM
Ratio IC50 (Homo sapiens): > 25
IC50 [2]: 9 nM
IC50 [3]: 125 nM
Kd [8]: 16 nM
Kd [9]: 8.4 nM
Kd [10]: 0.7 nM

Structure (SMILES): COc1cc2ncnc(Nc3ccc(Oc4ccc(C)nc4)c(C)c3)c2cc1NC(=O)CC1CCSS1 (stereo not given)
GI50 (CCRF-CEM [11]): 220 nM
GI50 (A549): 760 nM
TI (NCI-H322M [12]): >46.7
GI50 (MOLT-4 [13]): 160 nM
GI50 (NCI-H322M [14]): 1070 nM
TI (CCRF-CEM [15]): >227
TI (MOLT-4 [16]): 16.2
GI50 (NCI-H460): 110 nM
CC50 (CCRF-CEM [17]): > 50000 nM
CC50 (MOLT-4 [18]): > 2600 nM
CC50 (NCI-H322M [19]): > 50000 nM

Structure (SMILES): CCOc1cc2ncc(C#N)c(Nc3ccc(OCc4cccc(F)c4)c(Cl)c3)c2cc1NC(=O)C(CSC(C)=O)CSC(C)=O
IC50 [2]: 26.8 nM
Kd [4]: 180 nM
Kd [6]: 16 nM
IC50 [3]: 340 nM

Structure (SMILES): N#Cc1cnc2cc(OC[C@H](O)CO)c(NC(=O)C3CSSC3)cc2c1Nc1ccc(OCc2cccc(F)c2)c(Cl)c1
IC50 [2]: 20 nM
IC50 [3]: 256 nM

Structure (SMILES): O=c1ccc2ccc(O)cc2o1 [UMBELLIFERONE]
half-life [20]: 26.6 min

Structure (SMILES): Cc1ccc(Oc2ccc(Nc3c(C#N)cnc4ccc(NC(=O)C5CSSC5)cc34)cc2C)cn1
IC50 [2]: > 10000 nM
IC50 [3]: > 10000 nM
